Measurements taken from ChEMBL document CHEMBL1275391, “Design, synthesis, and preclinical evaluation of new 5,6- (or 6,7-) disubstituted-2-(fluorophenyl)quinolin-4-one derivatives as potent antitumor agents” (J Med Chem, 2010).
Activity calls are given as the source filed them. No cut-off for these calls is given here.

Columns and labels:
HCT-116 = test: Cytotoxicity against human HCT116 cells after 48 hrs by MTT assay; assay type: functional, cell-based; details: HCT-116, 48 h
Method in brief: (§1)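 Cells exposed to a range of compound concentrations for 48 h, washed once with PBS, then incubated with MTT for 2 h. Formazan dissolved in DMSO and absorbance read at 570 nm. IC50 taken as the concentration giving 50% inhibition of proliferation.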

[1] = Cytotoxicity against human Hep3B cells after 48 hrs by MTT assay; assay type: functional, cell-based, Hep 3B2; method in brief: as §1
NCI-H460 = test: Cytotoxicity against human H460 cells after 48 hrs by MTT assay; assay type: functional, cell-based; details: NCI-H460, 48 h; method in brief: as §1
HL-60 = test: Cytotoxicity against human HL60 cells after 48 hrs by MTT assay; assay type: functional, cell-based; details: HL-60, 48 h; method in brief: as §1
Hep 3B2 [2] = test: Antitumor activity against human Hep3B cells xenografted in BALB/c nude mouse assessed as inhibition of complete tumor growth administered at 30 mg/kg, po qd for 5 times per week for 4 weeks; assay type: functional, organism-based; set-up: dose 30 mg/kg
Method in brief: (§2)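 Male Balb/c nude mice, 4-6 weeks, 18-20 g; 2 × 10^6 Hep3B cells in 0.1 mL injected subcutaneously into right flank. Dosing began when tumors exceeded 100 mm3 (day 0), given po or iv once daily, 5 days/week for 4 weeks, stopped day 28. Tumor volume (length × width² × 0.5) and body weight recorded every 7 days; T/C = (Tn − T0)/(Cn − C0) × 100%.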

Hep 3B2 [3] = test: Antitumor activity against human Hep3B cells xenografted in BALB/c nude mouse assessed as inhibition of tumor growth administered at 7.5 mg/kg, po qd for 5 times per week for 4 weeks
Hep 3B2 [4] = test: Antitumor activity against human Hep3B cells xenografted in BALB/c nude mouse assessed as inhibition of tumor growth administered at 7.5 mg/kg, po qd for 5 times per week for 4 weeks; assay type: functional, organism-based; set-up: dose 7.5 mg/kg; method in brief: as §2
Hep 3B2 [5] = test: Antitumor activity against human Hep3B cells xenografted in iv dosed BALB/c nude mouse assessed as inhibition of tumor growth administered qd for 5 times per week for 4 weeks measured on day 28; assay type: functional, organism-based; method in brief: as §2
Hep 3B2 [6] = test: Antitumor activity against human Hep3B cells xenografted in BALB/c nude mouse assessed as inhibition of tumor growth administered at 7.5 to 30 mg/kg, po qd for 5 times per week for 4 weeks; assay type: functional, organism-based; details: TDE = time-dependent effect; method in brief: as §2
Hep 3B2 [7] = test: Antitumor activity against human Hep3B cells xenografted in BALB/c nude mouse assessed as inhibition of tumor growth administered at 7.5 to 30 mg/kg, iv qd for 5 times per week for 4 weeks; assay type: functional, organism-based; details: TDE = time-dependent effect; method in brief: as §2
Mus musculus = test: Toxicity in human Hep3B cells xenografted BALB/c nude mouse assessed as change in body weight at 7.5 to 30 mg/kg, po qd for 5 times per week for 4 weeks measured on day 28; assay type: organism-based, Hep 3B2; set-up: dose 7.5-30 mg/kg, route oral; details: in vivo, 672 h
Method in brief: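 Male Balb/c nude mice, 4-6 weeks old and 18-20 g, were housed under SPF conditions. Each received 2 × 10^6 Hep3B cells in 0.1 mL s.c. into the right flank. Once tumors exceeded 100 mm3 (day 0), animals were grouped and dosed orally once daily, 5 days/week for 4 weeks. Body weight and tumor size were recorded every 7 days up to day 28.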

Hep 3B2 [8] = test: Antitumor activity against human Hep3B cells xenografted in po dosed BALB/c nude mouse assessed as inhibition of tumor growth administered qd for 5 times per week for 4 weeks measured on day 28; assay type: functional, organism-based; method in brief: as §2

## O=c1cc(-c2ccccc2F)[nH]c2ccc(O)c(O)c12
HCT-116
  IC50: 0.6 µM
[1]
  IC50: 3.9 µM
NCI-H460
  IC50: 4.1 µM
HL-60
  IC50: 0.5 µM

## COc1cc2c(=O)cc(-c3cccc(F)c3)[nH]c2cc1O
HCT-116
  IC50: 1.1 µM
[1]
  IC50: 5.3 µM
NCI-H460
  IC50: 4.8 µM
HL-60
  IC50: 0.9 µM

## COc1ccc2[nH]c(-c3ccccc3F)cc(=O)c2c1OC
HCT-116
  IC50: > 20 µM
[1]
  IC50: > 20 µM
NCI-H460
  IC50: > 20 µM
HL-60
  IC50: 3.7 µM

## O=c1cc(-c2ccc(F)cc2)[nH]c2ccc(O)c(O)c12
HCT-116
  IC50: > 100 µM
[1]
  IC50: 100 µM
NCI-H460
  IC50: 100 µM
HL-60
  IC50: 38.6 µM

## COc1ccc2[nH]c(-c3ccc(F)cc3)cc(=O)c2c1OC
HCT-116
  IC50: > 20 µM
[1]
  IC50: > 20 µM
NCI-H460
  IC50: > 20 µM
HL-60
  IC50: 2 µM

## O=c1cc(-c2cccc(F)c2)[nH]c2ccc3c(c12)OCO3
HCT-116
  IC50: 2.5 µM
[1]
  IC50: 2.4 µM
NCI-H460
  IC50: 3.2 µM
HL-60
  IC50: 0.7 µM

## COc1ccc2[nH]c(-c3ccccc3F)cc(=O)c2c1O
HCT-116
  IC50: 0.05 µM
[1]
  IC50: 0.05 µM
NCI-H460
  IC50: 0.11 µM
HL-60
  IC50: 0.07 µM

## COc1ccc2[nH]c(-c3cccc(F)c3)cc(=O)c2c1OP(=O)([O-])[O-].[Na+].[Na+]
Hep 3B2 [2]
  Activity: Active
Hep 3B2 [3]
  Activity: Active
Hep 3B2 [4]
  Activity: Active
Hep 3B2 [5]
  Activity: Dose-dependent effect
Hep 3B2 [6]
  Activity: tde
Hep 3B2 [7]
  Activity: tde
Mus musculus
  Activity: Non-toxic
Hep 3B2 [8]
  Activity: Dose-dependent effect

## COc1ccc2[nH]c(-c3cccc(F)c3)cc(=O)c2c1OC
HCT-116
  IC50: 1.2 µM
[1]
  IC50: 2.6 µM
NCI-H460
  IC50: 3.5 µM
HL-60
  IC50: 1.3 µM

## O=c1cc(-c2ccc(F)cc2)[nH]c2ccc3c(c12)OCO3
HCT-116
  IC50: > 10 µM
[1]
  IC50: > 10 µM
NCI-H460
  IC50: > 10 µM
HL-60
  IC50: > 10 µM

## O=c1cc(-c2ccccc2F)[nH]c2cc3c(cc12)OCO3
HCT-116
  IC50: 0.15 µM
[1]
  IC50: 0.13 µM
NCI-H460
  IC50: 0.14 µM
HL-60
  IC50: 0.08 µM

## COc1cc2c(=O)cc(-c3ccccc3F)[nH]c2cc1O
HCT-116
  IC50: 5.8 µM
[1]
  IC50: 5.3 µM
NCI-H460
  IC50: 4.4 µM
HL-60
  IC50: 1.3 µM

## COc1ccc2[nH]c(-c3ccc(F)cc3)cc(=O)c2c1O
HCT-116
  IC50: 2.4 µM
[1]
  IC50: 11 µM
NCI-H460
  IC50: 8.8 µM
HL-60
  IC50: 1.8 µM

## O=c1cc(-c2cccc(F)c2)[nH]c2ccc(O)c(O)c12
HCT-116
  IC50: 8.2 µM
[1]
  IC50: 6.9 µM
NCI-H460
  IC50: 6.1 µM
HL-60
  IC50: 0.3 µM

## COc1cc2c(=O)cc(-c3ccc(F)cc3)[nH]c2cc1O
HCT-116
  IC50: > 100 µM
[1]
  IC50: > 100 µM
NCI-H460
  IC50: > 100 µM
HL-60
  IC50: 38.2 µM

## O=c1cc(-c2ccccc2F)[nH]c2ccc3c(c12)OCO3
HCT-116
  IC50: 2.1 µM
[1]
  IC50: 1.9 µM
NCI-H460
  IC50: 4.5 µM
HL-60
  IC50: 1 µM
